Reference: publication PMC6272120 (Cancer Science, 2018)

Tests used:
786‐O and ACHN cells [1] = test: Wound healing and transwell migration assay; type: cell-based, human
Outline: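 Transwell, 8-μm pores: 1 × 10⁴ cells (migration) or 2 × 10⁴ on Matrigel (invasion) in serum-free medium with treatment above complete medium at matching concentration, 24 h. Cells fixed 4% paraformaldehyde, stained .1% crystal violet, counted in 4 random fields. Mean ± SD, 3 experiments.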

[2] = test system: E‐cadherin, N‐cadherin, vimentin in 786‐O and ACHN cells; test: Western blot of EMT‐related proteins; type: cell-based, human
786‐O cells = test: Cell viability assay; type: cell-based; settings: Homo sapiens
Outline: (§1)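 Cells in RPMI-1640 with 10% FBS, seeded 5 × 10³/well, left overnight. Medium then replaced with test compound at 0, 10, 20, 40, 60, 80 and 100 μmol/L for 24 or 48 h. CCK8 added for 4 h at 37°C; OD read at 490 nm. Mean ± SD of 3 independent experiments.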

ACHN cells = test: Cell viability assay; type: cell-based; settings: Homo sapiens
Outline: as §1

[3] = test system: HK‐2 normal renal tubular epithelial cells; test: Cell viability assay; type: cell-based, human; settings: HK‐2, low doses of TQ (less than 60 μmol/L)
786‐O and ACHN cells [4] = test: Transwell invasion assay; type: cell-based, human; settings: 0, 20, 40, 60 μmol/L TQ
[5] = test system: LC3 in 786‐O and ACHN cells; test: Autophagy detection; type: cell-based, human
Outline: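 786-O and ACHN cells pretreated 4 h with AMPK inhibitor (50 μmol/L), then 40 μmol/L test compound 24 h. RIPA lysis with protease/phosphatase inhibitors and PMSF on ice; BCA-normalised; 10%-15% SDS-PAGE, PVDF, 10% milk block 2 h RT; anti-LC3-I/II overnight 4°C, secondary 1 h; ECL detection. Mean ± SD of 3 independent experiments.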

[6] = test system: AMPK/mTOR signaling pathway in 786‐O and ACHN cells; test: Western blot of AMPK/mTOR signaling pathway; type: cell-based, human; settings: 0, 20, 40, 60 μmol/L TQ, 24 hours
Outline: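 786-O and ACHN cells exposed 24 h to test compound at 0, 20, 40, 60 μmol/L. RIPA lysis with protease/phosphatase inhibitors and PMSF; BCA-normalised; 10%-15% SDS-PAGE, PVDF, 10% milk block. Probed overnight at 4°C for AMPK, p-AMPK (Thr172), mTOR, p-mTOR (Ser2448), p-S6K (Thr389), LC3; secondary 1 h; ECL. Mean ± SD, 3 independent experiments.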

786‐O xenograft tumors = test: Subcutaneous 786‐O xenograft tumor model; type: in vivo, nude mice
Outline: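 Male nude mice, 5 weeks old, 19-22 g, given 1 × 10⁶ 786-O cells s.c. with Matrigel in the right flank. At 100-150 mm³, randomised 5 per group: intraperitoneal DMSO or test compound 20 mg/kg every 3 days. Volume ((length × width²) × .5) and body weight recorded every 3 days. Tumours excised and weighed after 30 days. Mean ± SD.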

[7] = test system: lung metastasis of 786‐O cells; test: Metastatic tumor model, luciferase‐tagged 786‐O cells via tail veins; type: in vivo, nude mice; settings: vs control
Outline: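 Male nude mice, 5 weeks old, 19-22 g, received luciferase-tagged 786-O cells by tail vein, then two groups. Dosing was intraperitoneal DMSO (control) or test compound 20 mg/kg every 3 days. At day 30: D-luciferin 150 mg/kg i.p., 10 min wait, chloral hydrate anaesthesia, then bioluminescence imaging. Lung tumours harvested and H&E-stained.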

RCC cells = test: Comparison of TQ with everolimus; type: cell-based, human; settings: Figure S3
[8] = 3‐MA 5 mmol/L with TQ 40 μmol/L
[9] = TQ 20 mg/kg intraperitoneal every 3 days, 30 days
[10] = compound C 50 μmol/L pretreatment 4 hours, then TQ 40 μmol/L 24 hours

Cn1cnc(N)c2ncnc1-2 [3‐MA, 3‐methyladenine]
effect on anti‐migratory ability of TQ (786‐O and ACHN cells [1]; [8]): remarkably attenuated | effect on TQ‐induced MET [2, 8]: abate TQ‐induced MET

CC1=CC(=O)C(C(C)C)=CC1=O [TQ, 2‐methyl‐5‐isopropyl‐1,4‐benzoquinone]
IC50 (786‐O cells; 786-0, 24 h, read-out: IC50 value, inhibition on cell growth): 55 µM | inhibition at 40 µM (786‐O cells; 786-0, read-out: inhibitory rate of cell proliferation): < 20% | IC50 (ACHN cells; 24 h, read-out: IC50 value, inhibition on cell growth): 72 µM | inhibition at 40 µM (ACHN cells; read-out: inhibitory rate of cell proliferation): < 20% | effect on cell growth of normal cells [3]: no significant decrease in cell growth | cancer cell migration (786‐O and ACHN cells [1]; wound healing 40 μmol/L, transwell 0, 20, 40, 60 μmol/L, 24 hours): attenuated cancer cell migration in a time‐dependent and concentration‐dependent manner | number of invaded cells (786‐O and ACHN cells [4]): number of invaded cells decreased with the increase of TQ concentration | expression of EMT markers ([2]; different concentrations for 24 hours or 40 μmol/L for different times): upregulated epithelial markers (E‐cadherin), while downregulating mesenchymal markers (N‐cadherin, vimentin) | LC3 puncta (autophagosomes and autolysosomes) ([5]; 40 μmol/L TQ, 24 hours, vs control group): number of both yellow and red puncta increased dramatically | LC3‐II expression ([5]; western blot, different concentrations of TQ): upregulate LC3‐II in a concentration‐dependent manner | expression of p‐AMPK [6]: elevated | expressions of p‐mTOR and p‐S6K [6]: reduced | tumor growth / tumor weight vs control (786‐O xenograft tumors; [9]): TQ inhibited RCC cell growth in vivo | expression of E‐cadherin and N‐cadherin in xenograft tumors (786‐O xenograft tumors; immunohistochemistry and western blot, TQ 20 mg/kg): increased expression of E‐cadherin and decreased expression of N‐cadherin | lung metastasis (bioluminescence) [7, 9]: significantly inhibited lung metastasis | number of metastatic nodules in the lungs (H&E) ([7]; TQ 20 mg/kg): significant decrease in the number of metastatic nodules

c1cc(-c2cnn3cc(-c4ccc(OCCN5CCCCC5)cc4)cnc23)ccn1 [compound C]
effect on TQ anti‐migratory and anti‐invasive effects (transwell) (786‐O and ACHN cells [1]; [10]): attenuated the migratory and invasive capacities of autophagy induced by TQ | effect on TQ‐induced MET [2, 10]: weakened TQ‐induced MET | effect on TQ‐induced LC3 [5, 10]: effects of TQ on LC3 could be receded

CO[C@H]1C[C@@H]2CC[C@@H](C)[C@@](O)(O2)C(=O)C(=O)N2CCCC[C@H]2C(=O)O[C@H]([C@H](C)C[C@@H]2CC[C@@H](OCCO)[C@H](OC)C2)CC(=O)[C@H](C)/C=C(\C)[C@@H](O)[C@@H](OC)C(=O)[C@H](C)C[C@H](C)/C=C/C=C/C=C/1C [everolimus]
inhibiting migration and invasion, inducing autophagy and MET, compared with TQ (RCC cells): significantly more potent than TQ
